ATG4B inhibitor: inhibitors of human ATG4B cysteine protease | Q9Y4P1 | ATG4B cleavage of LC3-PLA2, NBD-HPC fluorescence, 1 h | inhibition, % at 8.33 µM | 0.51% of 340,000 active; in the data active = inhibition above about 40%
MPTP inh: permeability transition pore inhibition; inhibition, % at 10 µM; 1.4% of 360,000 active; isolated mouse mitochondria, Ca2+ swelling absorbance, 30 min;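 active = inhibition of 50% or more, scaled per plate between neutral and stimulator controls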
MC4R ag barr: agonists of human melanocortin 4 receptor (MC4R) beta-arrestin | P32245 | U2OS MC4R beta-arrestin complementation, luminescence; percent of melanotan II response, DMSO zero | activation, % at 8.9 µM | 0.98% of 360,000 active;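 active = activation above a per-plate cutoff, the mean activation of sample wells on that plate plus 3 SD, cut at about 8% in these data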
SMARCA2 act: increases SMARCA2 function in MMTV reporter cells; MG213 cells, MMTV-luciferase reporter, dexamethasone, overnight; activation, % at 9.1 µM; 1% of 370,000 active; AID 652017; in the data active = activation above about 7.8%
MC4R antagonist: blocks human MC4R cAMP signaling; inhibition, % at 6.5 µM; MC4R-expressing cells, MTII-stimulated cAMP, LANCE TR-FRET; 0.48% of 360,000 active; P32245;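 active = inhibition above its plate's cutoff, the mean of tested wells on that plate plus 3 SD, cut at about 29% in these data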
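Material: U2OS-MC4R stable cell line | Reagent: Melanotan II challenge after compound preincubation | Doses: One concentration, 6.5 µM nominal | Incubation: 30-min compound preincubation, 1-h Melanotan II challenge, 1-h detection, room temperature | Signal: TR-FRET cAMP assay | Replicates: One well per compound, no replicates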
MC4R barr ag: human MC4R beta-arrestin agonism confirmation; shares compounds with MC4R ag barr; 31% of 2,400 active; U2OS MC4R beta-arrestin recruitment, luminescence; scaled DMSO 0%, Melanotan II 100%; AID 602192; activation, % at 8.9 µM;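 active = mean activation across replicates above the hit cutoff set in the earlier primary screen, cut at about 8% in these data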
MOR DOR agonist: counter-screen for MC4R agonists: agonists of mu-delta opioid heterodimer. shares compounds with MC4R ag barr. U2OS PathHunter beta-arrestin, beta-gal luminescence; percent of deltorphin B response, DMSO zero. activation, % at 9.2 µM. 5.8% of 2,400 active;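 active = mean activation across replicates exceeds the hit threshold derived in the earlier primary screen, cut at about 18% in these data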
Target sequence (P35372 whole entry, looked up): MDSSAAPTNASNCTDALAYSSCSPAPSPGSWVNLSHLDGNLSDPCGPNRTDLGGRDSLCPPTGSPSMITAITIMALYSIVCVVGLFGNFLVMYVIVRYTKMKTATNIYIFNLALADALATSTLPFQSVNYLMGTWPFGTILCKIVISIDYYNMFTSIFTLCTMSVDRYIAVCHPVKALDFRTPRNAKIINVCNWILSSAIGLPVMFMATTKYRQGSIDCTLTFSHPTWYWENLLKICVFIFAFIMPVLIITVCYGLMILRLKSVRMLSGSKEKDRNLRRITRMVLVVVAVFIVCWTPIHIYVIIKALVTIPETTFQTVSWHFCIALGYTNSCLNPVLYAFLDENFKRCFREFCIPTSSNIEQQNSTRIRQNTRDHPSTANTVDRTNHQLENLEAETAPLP
Target sequence (P41143 whole entry, looked up): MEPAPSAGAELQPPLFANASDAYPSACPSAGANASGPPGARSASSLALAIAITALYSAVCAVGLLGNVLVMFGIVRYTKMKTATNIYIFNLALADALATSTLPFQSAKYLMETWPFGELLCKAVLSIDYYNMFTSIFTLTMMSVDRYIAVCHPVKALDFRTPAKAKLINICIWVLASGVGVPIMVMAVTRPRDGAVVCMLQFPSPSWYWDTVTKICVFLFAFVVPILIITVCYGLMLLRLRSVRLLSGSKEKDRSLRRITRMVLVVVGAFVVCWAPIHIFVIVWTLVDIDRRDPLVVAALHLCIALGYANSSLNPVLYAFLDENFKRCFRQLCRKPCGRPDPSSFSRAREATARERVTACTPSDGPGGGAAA
Hits are given with their value; i = inactive; nt = not tested or not shown. Rows were chosen to be rich in hits. Some 4.1% of all compounds tested hit in one or more screens of this group.

SMILES | ATG4B inhibitor | MPTP inh | MC4R ag barr | SMARCA2 act | MC4R antagonist | MC4R barr ag | MOR DOR agonist
CCC(C)c1ccc(NC(=S)NC2CCN(Cc3ccccc3)CC2)cc1 (centres undefined) | i | i | 15 | i | i | 22 | i
Cc1ccc(N2C(=O)CS/C2=N\C(=S)Nc2ccccc2)cc1 | i | i | 27 | i | i | i | i
Cc1ccc(C)c(OCc2ccc(C(=O)Nc3ccc([N+](=O)[O-])cn3)o2)c1 | i | i | 16 | i | i | i | i
CC#CC[N+](C)(C)CCCCCCCC | i | i | i | i | i | nt | nt
CCOC(=O)c1c(-c2ccc(C)o2)csc1NC(=O)COC(=O)c1ccc(NC(N)=O)cc1 | i | i | 24 | i | i | i | i
O=C(O)CCCCN1C(=O)C=CC1=O | nt | nt | nt | i | nt | nt | nt
O=C(CSc1nnc(-c2cccs2)o1)N1CCOCC1 | i | i | 18 | i | i | i | i
CC(=O)Nc1cc(-c2ccccc2)cn2c(-c3ccc(F)cc3)cnc12 | nt | i | 26 | i | i | 27 | i
O=C(CCN1CCN(C/C=C/c2ccccc2)CC1)Nc1ccc(Cl)cc1 | i | i | i | i | i | nt | nt
O=C(Nc1ccc(OCc2ccccc2)cc1)c1cccc([N+](=O)[O-])c1 | i | i | 10.1 | i | i | i | i
Cc1ccc(NC(=O)c2ccc(S(=O)(=O)N3CCC(C)CC3)cc2)cc1 | i | i | 11 | i | i | i | i
Cc1cc(-c2ccccc2)nc(Nc2nc3c(C)cccc3c(=O)[nH]2)n1 | i | i | 19 | i | i | i | i
Cc1cccc(NC(=O)COC(=O)c2ccc(S(=O)(=O)N3CCCCCC3)cc2)c1 | i | i | 12.0 | i | i | i | i
CCN=C1NC(c2ccc(C(F)(F)F)cc2)C(C(=O)OC)=C(C)N1Cc1cccc(C(F)(F)F)c1 (centres undefined) | nt | nt | nt | i | nt | nt | nt
CCOC(=O)c1ccc(S(=O)(=O)NC2CCC(C)CC2)cc1 (centres undefined) | i | i | 11 | i | i | i | i
Cc1cc(C(=O)Nc2ccc(Br)cc2F)n(-c2ccccc2)n1 | i | i | i | i | i | nt | nt
O=C(Cn1nnc(N2CCCCC2)n1)NN=Cc1ccccc1O | nt | nt | nt | i | nt | nt | nt
Cc1cc(C)cc(NC(=S)NCCCO)c1 | i | i | i | i | i | nt | nt
CCCn1c(SCC(=O)N2N=C3/C(=C/c4ccc(OC)cc4)CCCC3C2c2ccc(OC)cc2)n[nH]c1=O (centres undefined) | i | i | 13 | i | i | 14 | i
Cc1ccc(S(=O)(=O)N2C[C@H]3n4c(=O)ccc(=O)n4C[C@H](OC(=O)NCc4ccccc4)[C@@]3(O)C2)cc1 | nt | i | i | i | i | nt | nt
COc1cccc2c(=O)cc(C)n(CC(=O)Nc3ccc(C)c(C)c3)c12 | i | i | i | i | i | nt | nt
CCCn1cnc2c(SCc3ccccn3)nc(N)nc21 | i | i | i | i | i | nt | nt
COc1cc(S(=O)(=O)n2ccc(C)n2)c(OC)cc1Cl | i | i | i | i | i | nt | nt
Cc1cccc(NC(=O)c2cc(S(=O)(=O)N3CCc4ccccc43)cn2C)c1C | i | i | 11 | i | i | i | i
Cc1ccc(-c2csc(NC(=O)c3cccc([N+](=O)[O-])c3)n2)cc1 | i | i | 17.6 | i | i | 12.7 | i
SMILES | ATG4B inhibitor | MPTP inh | MC4R ag barr | SMARCA2 act | MC4R antagonist | MC4R barr ag | MOR DOR agonist
N#CC1=C(N)SC(N)=C(C#N)C1c1c(Cl)cccc1Cl | i | i | i | i | i | nt | nt
Cc1ccc(S(=O)(=O)N2CCN(S(=O)(=O)N3CCC(C)CC3)CC2)cc1C | i | i | 10 | i | i | i | i
COC(=O)[C@]12C[C@H](CC(=O)NCCCCc3ccccc3)C(=O)N(CCC3=CCCCC3)C1=C[C@H](C1CCCC1)O[C@@H]2C | nt | nt | nt | i | nt | nt | nt
CC(=O)c1ccc(-c2cnc3c(NC=O)cc(-c4ccc(C(=O)NC5CC5)cc4)cn23)cc1 | nt | i | 11 | i | i | i | i
COc1ccc(O)c(-c2cc(-c3ccccc3[N+](=O)[O-])[nH]n2)c1 | i | i | i | i | i | nt | nt
CCCCCCCCNC(=O)c1cccnc1SCC(=O)Nc1ccc(OC)cc1OC | i | i | 11 | i | i | 18 | 29
Cc1ccc(OC(=O)c2cccc([N+](=O)[O-])c2)c(-n2nc3ccccc3n2)c1 | i | i | 14 | i | i | i | i
CCOC(=O)c1c(N)sc(C(O)(C(F)(F)F)C(F)(F)F)c1-c1ccc(F)cc1 | i | i | 11 | i | i | i | i
Cc1ccc(C(=O)Nc2ncc(Cc3ccc(SC(F)F)cc3)s2)cc1 | i | i | 17.5 | i | i | 9.0 | i
COc1ccc(-n2c(C)cc(C(=O)COC(=O)c3ccc(O)cc3O)c2C)cc1 | i | i | 11 | i | i | i | i
O=C(NCc1cccc(Cl)c1)C1Cc2c(-c3ccccc3)ccnc2O1 (centres undefined) | nt | i | i | i | i | nt | nt
CCc1nc(NCC2CC2)c2nnn(Cc3ccccc3)c2n1 | nt | i | 12.1 | i | i | i | i
Cc1nn(Cc2ccccc2)c(C)c1C(=O)NCCN1C(=O)S/C(=C\c2ccccc2)C1=O | i | i | 11 | i | i | i | i
Cc1cccc(OCc2nnc(NC(=O)Cc3cccs3)s2)c1 | i | i | 34.0 | i | i | 9.9 | i
CC(C)CN1C(=O)N2CCc3ccccc3C2CS1(=O)=O (centres undefined) | nt | nt | nt | i | nt | nt | nt
CN(C)CCNC(=O)c1cccc(-c2cnc3c(NC=O)cc(/C=C/c4ccccc4)cn23)c1 | nt | i | 17 | i | i | i | i
COC(=O)[C@H](C(C)C)N1Cc2nnn(Cc3ccccc3)c2C=CS1(=O)=O | nt | nt | nt | i | nt | nt | nt
COC(=O)[C@]12C[C@H](CC(=O)NCC3CCCCC3)C(=O)N(Cc3ccc(Cl)cc3Cl)C1=C[C@H](C(C)C)O[C@@H]2C1CC1 | nt | nt | nt | i | nt | nt | nt
COc1ccc(S(=O)(=O)N(C)CC(=O)Nc2ccc(C(F)(F)F)cc2)cc1Cl | i | i | 17 | i | i | i | i
COc1ccc(C2CC(c3ccc(Cl)cc3Cl)n3nc(N)nc3N2)cc1 (centres undefined) | i | i | 15 | i | i | 13 | i
O=C(Nc1ccc([N+](=O)[O-])cc1Cl)c1cccc([N+](=O)[O-])c1 | nt | i | 12.5 | i | i | i | i
COC(=O)[C@]12C[C@H](CC(=O)NCCCCc3ccccc3)C(=O)N(Cc3ccc4c(c3)OCO4)C1=C[C@H](C(C)C)O[C@@H]2C1CC1 | nt | nt | nt | i | nt | nt | nt
CC(C(=O)Nc1ccccc1-c1ccccc1)N1CCN(C(=O)c2ccccc2)CC1 (centres undefined) | i | i | i | i | i | nt | nt
Cc1ccccc1CNC(=O)c1cc(COc2ccc(F)cc2F)on1 | i | i | i | i | i | nt | nt
Cc1ccc2nc(NC(=O)c3cc(-c4ccco4)nc4ccccc34)sc2c1 | i | i | 23.3 | i | i | 13.4 | i

Bioassay records deposited in PubChem by several laboratories.
